Reference: ChEMBL document CHEMBL1121830, “Inhibitors of polyamine biosynthesis. 9. Effects of S-adenosyl-L-methionine analogues on mammalian aminopropyltransferases in vitro and polyamine biosynthesis in transformed lymphocytes” (1981)

Legend:
Mus musculus [1] = organism: Mus musculus; test: Effect of the addition of stimulated spermidine on the intracellular concentration in concanavalin A stimulated lymphocytes in the presence of spermine (50 uM) at 48 hours
Mus musculus [2] = organism: Mus musculus; test: Effect on putrescine polyamine accumulation in concanavalin A stimulated lymphocytes at 0.05 mM
[3] = tested on: spermine synthase (Bos taurus); test: Compound was tested for its effect on Bovine brain spermine synthase at 0.1 mM
[4] = molecular target: T1, Spermidine synthase (Rattus norvegicus) (UniProt Q99MI5); test: Substrate activity for the Bovine brain spermidine synthase product formation; details: Bos taurus; target entry is the homologue from another species
T1 sequence (whole entry): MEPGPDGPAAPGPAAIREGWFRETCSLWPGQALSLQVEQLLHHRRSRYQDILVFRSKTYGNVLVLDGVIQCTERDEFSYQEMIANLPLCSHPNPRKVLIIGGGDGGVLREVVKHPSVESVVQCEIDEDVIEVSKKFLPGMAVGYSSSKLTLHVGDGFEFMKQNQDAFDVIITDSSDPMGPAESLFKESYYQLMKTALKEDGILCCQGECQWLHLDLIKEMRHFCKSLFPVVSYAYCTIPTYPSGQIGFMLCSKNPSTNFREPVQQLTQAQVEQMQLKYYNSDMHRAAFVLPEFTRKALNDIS

Mus musculus [5] = organism: Mus musculus; test: Effect of the addition of stimulated spermine on the intracellular concentration in concanavalin A stimulated lymphocytes in the absence of compound at 48 hours
[6] = tested on: spermine synthase (Bos taurus); test: Compound was tested for its effect on Bovine brain spermine synthase at 0.01 mM
Mus musculus [7] = organism: Mus musculus; test: Effect on putrescine polyamine accumulation in concanavalin A stimulated lymphocytes at 0.10 mM
Mus musculus [8] = organism: Mus musculus; test: Effect on putrescine polyamine accumulation in concanavalin A stimulated lymphocytes at 0.20 mM
[9] = molecular target: T1, Spermidine synthase (Rattus norvegicus); test: Compound was tested for its effect on rat prostatic spermidine synthase at 0.1 mM
Procedure, shortened: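 Rat prostate spermidine synthase preparation with 20 μM 14C-S-methyladenosylhomocysteamine and 1 mM putrescine, inhibitor at 0.1 mM. Incubation at 37 °C for 15 min; radiolabelled spermidine formed was measured.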

Mus musculus [10] = organism: Mus musculus; test: Effect on spermidine polyamine accumulation in concanavalin A stimulated lymphocytes at 0.02 mM
Mus musculus [11] = organism: Mus musculus; test: Effect on putrescine polyamine accumulation in concanavalin A stimulated lymphocytes at 0.02 mM
[12] = molecular target: T1, Spermidine synthase (Rattus norvegicus); test: Substrate activity for Prostatic spermidine synthase product formation in rat
Procedure, shortened: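 Substrate test: 0.13 mM S-methyladenosylhomocysteamine or analogue with 0.6 mM [14C]putrescine (spermidine synthase) or [14C]spermidine (spermine synthase). Enzyme was 1.57 mg rat ventral prostate soluble supernatant protein or 0.09 mg enzyme purified 30-fold from bovine brain soluble fraction. Incubated 20 min at 37 °C, stopped with perchloric acid, and labelled polyamines measured by paper electrophoresis.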

Mus musculus [13] = organism: Mus musculus; test: Effect of the addition of stimulated spermidine on the intracellular concentration in concanavalin A stimulated lymphocytes in the absence of compound at 48 hours
Mus musculus [14] = organism: Mus musculus; test: Effect of the addition of stimulated spermidine on the intracellular concentration in concanavalin A stimulated lymphocytes in the presence of compound (0.5 mM) and putrescine (50 uM) at 48 hours
Mus musculus [15] = organism: Mus musculus; test: Effect of the addition of stimulated spermidine on the intracellular concentration in concanavalin A stimulated lymphocytes in the presence of compound (0.5 mM) and spermidine (50 uM) at 48 hours
Mus musculus [16] = organism: Mus musculus; test: Effect of the addition of stimulated spermine (50 uM) on the intracellular concentration in concanavalin A stimulated lymphocytes in the absence of compound at 48 hours
[17] = tested on: spermine synthase (Bos taurus); test: Compound was tested for its effect on Bovine brain spermine synthase at 1.0 mM
Mus musculus [18] = organism: Mus musculus; test: Effect on putrescine polyamine accumulation in concanavalin A stimulated lymphocytes at 0.35 mM
[19] = tested on: Spermine synthase (Rattus norvegicus); test: Substrate activity for Prostatic spermine synthase product formation in rat
Mus musculus [20] = organism: Mus musculus; test: Effect of the addition of stimulated putrescine on the intracellular concentration in concanavalin A stimulated lymphocytes in the absence of compound at 48 hours
Mus musculus [21] = organism: Mus musculus; test: Effect of the addition of stimulated spermidine on the intracellular concentration in concanavalin A stimulated lymphocytes in the presence of spermidine (50 uM) at 48 hours
Mus musculus [22] = organism: Mus musculus; test: Effect of the addition of stimulated spermine on the intracellular concentration in concanavalin A stimulated lymphocytes in the absence of compound at 24 hours
Mus musculus [23] = organism: Mus musculus; test: Effect on putrescine polyamine accumulation in concanavalin A stimulated lymphocytes at 0.50 mM
Mus musculus [24] = organism: Mus musculus; test: Effect of the addition of stimulated spermidine on the intracellular concentration in concanavalin A stimulated lymphocytes in the presence of compound (0.5 mM) and spermine (50 uM) at 48 hours
Mus musculus [25] = organism: Mus musculus; test: Effect of the addition of stimulated spermidine on the intracellular concentration in concanavalin A stimulated lymphocytes in the presence of compound (0.5 mM) at 48 hours
[26] = tested on: spermine synthase (Rattus norvegicus); test: Compound was tested for its effect on rat prostatic spermine synthase at 0.1 mM
Mus musculus [27] = organism: Mus musculus; test: Effect on spermidine polyamine accumulation in concanavalin A stimulated lymphocytes at 0.05 mM
Mus musculus [28] = organism: Mus musculus; test: Effect on spermidine polyamine accumulation in concanavalin A stimulated lymphocytes at 0.10 mM
[29] = tested on: spermine synthase (Bos taurus); test: Compound was tested for its effect on Bovine brain spermine synthase at 0.4 mM
Mus musculus [30] = organism: Mus musculus; test: Effect of the addition of stimulated spermidine on the intracellular concentration in concanavalin A stimulated lymphocytes in the presence of compound (0.5 mM) at 24 hours

- Activity [3]: 88%
- Activity [4]: 25 pmol/min
- Activity [6]: 102%
- Activity [9]: 76%
- Activity [12]: 56 pmol/min
- Activity [17]: 23%
- Activity [19]: 0%
- Activity [26]: 66%
- Activity [29]: 58%
Compound: CC(N)CC[S+](C)C[C@H]1O[C@@H](n2cnc3c(N)ncnc32)[C@H](O)[C@@H]1O.[I-] (stereo not given in full)
- Polyamine (Mus musculus [1]): 38.2 pmol/g
- Level (Mus musculus [2]): 11 pmol/g DNA
- Polyamine (Mus musculus [5]): 59.8 pmol/g
- Level (Mus musculus [7]): 8.9 pmol/g DNA
- Level (Mus musculus [8]): 6.8 pmol/g DNA
- Level (Mus musculus [10]): 67.3 pmol/g DNA
- Level (Mus musculus [11]): 17.8 pmol/g DNA
- Polyamine (Mus musculus [13]): 90.5 pmol/g
- Polyamine (Mus musculus [14]): 21.7 pmol/g
- Polyamine (Mus musculus [15]): 26.2 pmol/g
- Polyamine (Mus musculus [16]): 98.2 pM/g
- Level (Mus musculus [18]): 4.2 pmol/g DNA
- Polyamine (Mus musculus [20]): 13.3 pmol/g
- Polyamine (Mus musculus [21]): 157 pmol/g
- Polyamine (Mus musculus [22]): 38.6 pmol/g
- Level (Mus musculus [23]): 3.5 pmol/g DNA
- Polyamine (Mus musculus [24]): 20 pM/g
- Polyamine (Mus musculus [25]): 19.3 pmol/g
- Level (Mus musculus [27]): 39.8 pmol/g DNA
- Level (Mus musculus [28]): 38.7 pmol/g DNA
- Polyamine (Mus musculus [30]): 17.5 pmol/g
